Screening results deposited in PubChem by several laboratories.
Calb FLC = C. albicans growth inhibition with fluconazole, primary screen, CaCi-2 strain, Alamar Blue fluorescence | growth inhibition, % (no concentration beside the values) | AID 1979, 2009 | C. albicans CaCi-2 (fluconazole-resistant clinical isolate) + fluconazole, 48 h | 300,000 compounds, 0.57% hits;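 active means growth inhibition above about 58% in most replicates, limit read from the data, passing the limit was not always enough; inconclusive means exactly half the replicates above a set limit; inactive means most replicates below a set limit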;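 further: all wells also contain fluconazole at 8 µg/ml as a sub-toxic cotreatment; 0% = median of DMSO wells and 100% = median of geldanamycin control wells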
SKKanGAS inh = S. pyogenes SKKanGAS growth inhibitors in kanamycin, primary screen, streptokinase expression inhibitor project, SKKanGAS strain, BacTiter-Glo luminescence; 300,000 compounds, 1.3% hits; inhibition, % at 7.5 µM; 6 h; AID 1662, 2009;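 active means mean replicate score, as percent of positive control median, at least 50; inconclusive means mean below 50 but one replicate at or above 50; inactive means mean and every replicate below 50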;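 further: strain carries kanamycin resistance gene driven by streptokinase promoter and grows in 40 µg/ml kanamycin; loss of luminescence reflects streptokinase promoter inhibition or plain growth inhibition; 0% = median of DMSO wells and 100% = positive control at its reference dose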
CSC inhib = cancer stem cell viability inhibitors, primary screen, luminescence | inhibition, % at 7.5 µM | cancer stem cell-like cells viability | 300,000 compounds, 1.1% hits; in the data active means inhibition above about 75%; inconclusive means no clear call, values can overlap the other calls; tested in HMLE shEcad cells
Mdm2-MdmX inh = inhibitors of human Mdm2-MdmX association, primary screen, cell-based, luminescence, split luciferase, SaOS-2, uHTS | Protein Mdm4 (Homo sapiens) + E3 ubiquitin-protein ligase Mdm2 (Homo sapiens), … | SaOS-2 split-luciferase Mdm2/MdmX complementation | inhibition, % at 8 µM | 330,000 compounds, 3% hits | AID 485346, 2010;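 active means inhibition of at least 50% at 8 µM in the primary screen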
Target sequence (O15151 whole entry, looked up): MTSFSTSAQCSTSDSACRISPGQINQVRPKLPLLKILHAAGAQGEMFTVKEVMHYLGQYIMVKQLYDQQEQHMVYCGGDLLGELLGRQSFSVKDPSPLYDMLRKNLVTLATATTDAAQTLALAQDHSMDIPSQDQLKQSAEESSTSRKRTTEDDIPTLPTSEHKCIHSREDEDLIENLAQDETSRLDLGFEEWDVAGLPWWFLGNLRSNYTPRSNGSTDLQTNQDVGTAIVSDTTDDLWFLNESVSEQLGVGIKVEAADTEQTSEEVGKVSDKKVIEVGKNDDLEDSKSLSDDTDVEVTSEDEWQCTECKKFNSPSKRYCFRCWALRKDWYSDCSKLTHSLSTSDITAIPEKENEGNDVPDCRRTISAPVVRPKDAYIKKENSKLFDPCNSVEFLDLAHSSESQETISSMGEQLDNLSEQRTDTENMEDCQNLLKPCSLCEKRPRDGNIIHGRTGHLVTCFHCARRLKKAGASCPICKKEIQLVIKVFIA
Target sequence (Q00987 whole entry, looked up): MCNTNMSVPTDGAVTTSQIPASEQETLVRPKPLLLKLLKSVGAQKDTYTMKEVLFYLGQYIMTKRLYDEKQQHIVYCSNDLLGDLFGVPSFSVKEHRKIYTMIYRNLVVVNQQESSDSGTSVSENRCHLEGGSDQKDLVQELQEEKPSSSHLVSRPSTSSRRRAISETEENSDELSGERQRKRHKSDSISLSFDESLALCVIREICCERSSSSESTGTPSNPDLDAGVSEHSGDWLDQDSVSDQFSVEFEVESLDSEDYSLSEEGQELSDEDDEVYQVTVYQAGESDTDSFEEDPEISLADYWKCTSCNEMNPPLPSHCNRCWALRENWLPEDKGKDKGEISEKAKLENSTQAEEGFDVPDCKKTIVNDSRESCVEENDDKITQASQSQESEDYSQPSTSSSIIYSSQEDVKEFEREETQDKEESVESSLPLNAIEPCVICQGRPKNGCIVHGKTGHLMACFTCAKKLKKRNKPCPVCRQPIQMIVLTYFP
T cruzi inh = inhibitors of intracellular T. cruzi growth, primary screen, luminescence, NIH3T3 host cells; T. cruzi beta-gal in NIH3T3, 90 h; inhibition, % (concentration not given with the values); 300,000 compounds, 1.4% hits; AID 1885, 2009;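 active means mean inhibition across valid replicates above about 55%, limit read from the data; inconclusive means mean below that limit but half or more replicates reach it; inactive means mean below it, under half of replicates reach it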;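 further: signal also drops with host cell toxicity which is not excluded here; 0% = plate median of DMSO wells and 100% = zero luminescence signal; higher percent means less beta-gal luminescence so fewer parasites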
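Read-out: Parasite load inhibition, % | Test system: Mouse NIH/3T3 fibroblasts infected with β-gal-expressing T. cruzi Tulahuen C4 | Amount: 5,000 cells/well | Medium: DMEM, 2% fetal bovine serum | Signal: GalScreen β-gal luminescence, detergent lysis, 60 min | Timing: 3 h attach, ≥90 h co-culture | Also added: Tulahuen C4 trypomastigotes, 5000/well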
Beta cell apopt = inhibitors of cytokine-induced beta cell apoptosis, primary screen, luminescence; 300,000 compounds, 0.8% hits; AID 435005, 2010; INS-1E cytokine-induced death, ATP luminescence, 48 h; percent of positive-control rescue, neutral wells zero; protection from apoptosis, % (concentration not given with the values);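 active means Every replicate reaches about 75%, or at least half do and their mean reaches it too, limit read from the data; inconclusive means At least half of replicates reach the limit but their mean does not; inactive means Under half of replicates reach the limit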;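 further: 0% = cytokine-treated negative control wells and 100% = positive control rescue; higher means more ATP so stronger rescue from cytokine killing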
Mdm2 MdmX conf = Mdm2-MdmX complex disruptors, retested hits, confirmation, luminescence, single concentration | shares compounds with Mdm2-MdmX inh | Mdm2-MdmX binding, luminescent assay | inhibition, % at 8 µM | 10,000 compounds, 55% hits; in the data active means inhibition above about 40%
FLuc counter = full-length luciferase signal inhibition, confirmation, counter-screen for Mdm2/MdmX interaction inhibitor project, cell-based, single concentration, SaOS-2; 6,200 compounds, 77% hits; shares compounds with Mdm2-MdmX inh; inhibition, % at 8 µM; SaOS-2 full-length luciferase counterscreen, luminescence;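 active means mean inhibition at 8 µM reaching about 37%, which flags the compound as non-specific, limit read from the data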;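 further: p53-null SaOS-2 cells with luciferase driven by a doxycycline-inducible promoter; compound on cells about two nights before reading with doxycycline added after day one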
Numbers without * were called inactive; u = inconclusive; x = not tested or not shown. Rows were chosen to be rich in hits. Some 5.7% of all compounds tested hit in one or more screens of this group.

SMILES	Calb FLC	SKKanGAS inh	CSC inhib	Mdm2-MdmX inh	T cruzi inh	Beta cell apopt	Mdm2 MdmX conf	others
Cc1ccc(S(=O)(=O)N2C[C@@H]3CCCC[C@@H]3[C@@H](C)[C@H]2CC(=O)c2ccccc2)cc1	x	x	x	24.5	x	x	x
O=C(Cc1cccc(NC(=O)C2CCN(C(=O)CCc3ccccc3)CC2)c1)Nc1cccc(C(=O)N2CCCC2)c1	x	x	-11.2	-0.4	x	14.6	x
CCCc1cc(=O)[nH]c(SCC(=O)c2c(N)n(C3CC3)c(=O)[nH]c2=O)n1	x	x	x	96.3*	x	0.6	13.6
COc1cccc(CNC2CCCCCCC2)c1OC	-15.5	-5.5	-4.8	-3.6	-8.9	1.7	x
CC1CCCN(C(=O)COC(=O)c2ccc(=O)n(Cc3ccccc3)n2)C1 (configuration not stated)	0.4	-6.0	-11.9	1.4	0.7	-1.1	x
Cc1cccc(OCC(=O)NCC(=O)N/N=C/c2cc(Br)cc(Br)c2O)c1	-39.0	61.1*	27.8	56.4*	23.3	55.0	76.9*	FLuc counter=22.0
Cc1ccc(-n2cccc2C(=S)N=P(N(C)C)(N(C)C)N(C)C)cc1	3.3	7.1	-2.6	72.1*	59.1*	102.1*	50.3*	FLuc counter=51.5*
Cc1ccc(-n2c(C)c([N+](=O)[O-])c3ccc(O)c(CN(C)C)c32)cc1	u	0.0	-26.6	85.1*	0.4	-6.5	80.0*	FLuc counter=54.3*
CN1CCN(C(=O)c2ccc3c(c2)N(Cc2cccc(Cl)c2)C(=O)c2ccccc2S3(=O)=O)CC1	10.5	-1.8	12.8	7.1	-8.4	0.7	x
CC(C)(C)C1CCC(=NNc2nc3ccccc3[nH]2)CC1 (configuration not stated)	-3.1	34.2	-10.1	47.2	-24.5	46.0	x
CCCCCCCNC(=O)C1(CC2CC(c3ccc(Cl)cc3)=NO2)CCNCC1 (configuration not stated)	49.0	11.9	15.5	100.3*	27.4	x	69.1*	FLuc counter=25.4
CCN(CC)CCN(C(=O)c1ccc2c(c1)OCCO2)c1nc2cc3c(cc2s1)OCO3	-2.1	2.0	-1.5	1.6	35.4	-0.3	x
CC(=O)c1c(-c2ccccc2)[nH]c2ccccc12	6.9	-0.6	32.3	51.9*	5.8	20.2	32.8
CCOC(=O)c1c(NC(=O)c2cc(C)on2)c2cc([N+](=O)[O-])ccc2n1C	-30.4	-5.0	13.7	85.3*	x	26.6	5.8
CCOc1cccc(/C=N/NC(=O)c2ccc3c(c2)OCCO3)c1O	1.0	95.3*	27.7	56.0*	-20.8	91.6*	43.0*	FLuc counter=45.3*
CCOC(=O)N1CCN(C(=O)c2ccc3c(=O)n(-c4ccc(OC)cc4)c(=S)[nH]c3c2)CC1	1.3	2.9	-4.0	68.6*	-1.5	1.1	12.1
O=C(Nc1ccccc1)c1nc[nH]c1C(=O)NCCN(CCNC(=O)c1[nH]cnc1C(=O)Nc1ccccc1)CCNC(=O)c1[nH]cnc1C(=O)Nc1ccccc1	x	x	42.8	62.2*	x	-2.8	8.8
O=C(CN1C(=O)c2ccccc2S1(=O)=O)c1ccc2c(c1)OCCCO2	-0.5	48.3	-7.4	94.9*	-9.2	-7.7	81.0*	FLuc counter=56.2*
COc1ccc(-c2ccc3c(c2)S(=O)(=O)c2cccc(C(=O)NCc4cccc(OC(F)(F)F)c4)c2C3=O)cc1OC	x	x	60.3	72.8*	x	10.6	-3.0
O=C(Nc1nnc(CC2=CCCCC2)s1)Nc1ccccc1F	-9.9	2.3	15.8	19.2	12.2	1.9	x
O=C(NC1(Cc2ccccc2)CCN(Cc2ccc(-c3ccccc3)cc2)C1=O)c1ccccc1 (configuration not stated)	x	x	49.0	63.2*	x	13.3	40.9*	FLuc counter=77.2*
CCC(=O)Oc1ccc2ccccc2c1CNC(=O)c1ccccc1	-10.6	5.3	-4.4	55.4*	2.2	-5.4	19.1
CC(=O)N1CCN(C(=O)c2cc3c(s2)CCC(C)C3)CC1 (configuration not stated)	x	x	x	22.8	x	x	x
Nc1nnc(CC(=O)N/N=C/c2ccc(-c3ccc(Cl)cc3Cl)o2)s1	4.4	-19.8	1.5	67.8*	-10.4	0.1	34.2	FLuc counter=82.7*
CCOc1ccc(Br)cc1CC(=O)O	32.0	3.9	-10.3	22.4	-0.7	x	x
SMILES	Calb FLC	SKKanGAS inh	CSC inhib	Mdm2-MdmX inh	T cruzi inh	Beta cell apopt	Mdm2 MdmX conf	others
O=C(O)/C=C/C(=O)Nc1ccc(S(=O)(=O)Nc2nccs2)cc1	x	-0.4	-12.3	12.5	-13.6	-1.7	x
CCOc1cc(C(=O)O/N=C(\N)c2ccc([N+](=O)[O-])cc2)cc(OCC)c1OCC	17.9	4.7	-12.3	67.3*	25.5	-0.3	45.8*	FLuc counter=91.7*
CCOC(=O)C1=CN(Cc2cccc(-c3ccc4c(c3)OCO4)c2)S(=O)(=O)N(C)C1C (configuration not stated)	x	x	x	23.8	x	x	x
CCOc1ccc(-n2c(C)nc3c(cnn3-c3ccc(Cl)cc3)c2=O)cc1	-1.9	-0.6	x	x	-6.6	x	x
N/C(=N\OC(=O)N1CCOCC1)c1ccc(Br)cc1	-11.9	5.5	19.5	100.4*	38.3	2.0	59.0*	FLuc counter=133.9*
CCN(c1cccc(C)c1)S(=O)(=O)c1ccc(-c2cc(C)no2)s1	-4.5	-2.9	57.7	52.6*	6.2	8.1	53.4*	FLuc counter=69.4*
C=C1C(=O)O[C@H]2[C@H]1[C@@H](O)CC(=C)[C@@H]1CC(=O)[C@@H](C)[C@H]21	-11.7	3.1	33.6	60.8*	-6.5	-24.5	15.1
O=[N+]([O-])c1ccccc1S(=O)(=O)Nc1cccc(S(=O)(=O)N2CCCC2)c1	x	x	-8.0	3.3	x	-1.4	x
C[C@H](CO)N1C[C@H](C)[C@@H](CN(C)CC2CC2)Oc2c(NC(=O)Cc3ccccc3)cccc2C1=O	x	x	-4.1	3.2	x	-16.2	x
C/C(=N\NC(=O)c1ccc2c(c1)OCCO2)c1ccccc1	-4.1	-2.8	23.5	71.3*	-8.0	-1.9	-12.9
Cc1ccc(NC(=O)CNC(=O)c2cccc(C)c2)nc1	-10.4	3.0	42.6	75.7*	-8.4	x	47.9*	FLuc counter=61.5*
Cc1ccc(C)c(NC(=O)CN2C(=O)NC(CCc3ccccc3)C2=O)c1 (configuration not stated)	x	x	2.7	12.8	x	-3.3	x
COc1cccc(OC)c1C(=O)O/N=C(\N)c1ccncc1	17.4	4.0	1.5	5.9	-6.9	1.9	x
